Assay results reported in ChEMBL document CHEMBL1155605, “Effect of lichen metabolites on thylakoid electron transport and photophosphorylation in isolated spinach chloroplasts” (J Nat Prod, 2000).
pIC50: −log10 of the molar value. Blank lines part the entries; values can stand above or below the molecule they belong to. Activity calls are given as the source filed them. The rule behind the calls is not given here.

Columns and labels:
Echinochloa crus-galli [1] = experiment: Phytogrowth-inhibitory activity against Echinochloa crusgalli assessed as inhibition of seedling growth; type: functional, organism-based
Outline: (§1)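 Petri-dish seed assay at 28 °C, run at 1, 10, 100 and 1000 µg/mL with 2,4-D as positive control. Data analysed by ANOVA (p<0.05). IC50 in molar units obtained by Probit analysis of percent radicle growth inhibition.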

Echinochloa crus-galli [2] = experiment: Phytogrowth-inhibitory activity against Echinochloa crusgalli assessed as inhibition of seedling germination; type: functional, organism-based
[3] = tested on: Amaranthus hypochondriacus; experiment: Phytogrowth-inhibitory activity against Amaranthus hypochondriacus assessed as inhibition of seedling germination; type: functional, organism-based
[4] = tested on: Amaranthus hypochondriacus; experiment: Phytogrowth-inhibitory activity against Amaranthus hypochondriacus assessed as inhibition of seedling growth; type: functional, organism-based; outline: as §1
[5] = Inhibition of photosynthetic phosphorylation from water to methyl viologen in spinach leaves chloroplast; type: functional, Spinacia oleracea; conditions: read-out: I50
Outline: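 ATP synthesis determined titrimetrically by pH change, with 0.05 mM MV as Hill acceptor in 100 mM sorbitol, 5 mM MgCl2, 10 mM KCl, 1 mM tricine pH 8.0. Compounds at 50–300 µM; DCMU at 0.01–10.0 µM as reference. I50 extrapolated from the percent-activity versus concentration plot.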

Spinacia oleracea [6] = experiment: Effect on uncoupled photosystem 2 of spinach chloroplast assessed as inhibition of electron transport rate of water to silicomolybdate at 50 uM relative to control
Outline: (§2)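 Intact thylakoids from market spinach leaves, stored dark 1 h at 0 °C. Uncoupled medium: 100 mM sorbitol, 5 mM MgCl2, 10 mM KCl, 15 mM tricine pH 8.0, 0.5 mM KCN, 300 µM ferricyanide, 1 µM DBMIB, 100 µM DCPIP, 6 mM NH4Cl, plus 200 µM SiMo and 10 µM DCMU. O2 evolution by Clark electrode under filtered actinic light for 2 min. Activity expressed relative to control.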

Spinacia oleracea [7] = experiment: Effect on uncoupled photosystem 2 of spinach chloroplast assessed as inhibition of electron transport rate of water to silicomolybdate at 200 uM relative to control; outline: as §2
Spinacia oleracea [8] = experiment: Effect on uncoupled photosystem 2 of spinach leaves chloroplast assessed as inhibition of electron transport from water to 2,6-dichlorophenol indophenol at 300 uM relative to control
Outline: (§3)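 Uncoupled PSII as DCPIP-supported O2 evolution, monitored polarographically with a Clark electrode. Spinach thylakoids in 100 mM sorbitol, 5 mM MgCl2, 10 mM KCl, 15 mM tricine pH 8.0 and 0.5 mM KCN. Ferricyanide 300 µM replaces MV; 1 µM DBMIB, 100 µM DCPIP and 6 mM NH4Cl added. Illumination 2 min through 1% CuSO4 filter. Activity relative to control.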

Spinacia oleracea [9] = experiment: Effect on uncoupled photosystem 2 of spinach leaves chloroplast assessed as inhibition of electron transport from diphenylcarbazide to 2,6-dichlorophenol indophenol at 200 uM relative to control
Outline: (§4)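 Tris-treated (0.8 M, pH 8.0) spinach thylakoids in uncoupled medium with 200 µM DPC, 100 µM DCPIP, 1 µM DBMIB and 6 mM NH4Cl. DCPIP reduction followed spectrophotometrically. Activity expressed relative to control.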

Spinacia oleracea [10] = experiment: Effect on uncoupled photosystem 2 of spinach chloroplast assessed as inhibition of electron transport rate of water to silicomolybdate at 300 uM relative to control; outline: as §2
Spinacia oleracea [11] = experiment: Effect on uncoupled photosystem 2 of spinach chloroplast assessed as inhibition of electron transport rate of water to silicomolybdate at 100 uM relative to control; outline: as §2
Spinacia oleracea [12] = experiment: Inhibition of photophosphorylation in spinach leaves chloroplast assessed as inhibition of noncyclic electron transport from water to methyl viologen in uncoupled condition; type: functional
Outline: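 Water→0.05 mM MV O2 uptake measured with a Clark electrode in basal medium (15 mM tricine pH 8.0, 0.5 mM KCN) plus 6 mM NH4Cl as uncoupler, with 2 min actinic illumination. Compounds at 50–300 µM. I50 from the percent-activity versus concentration plot.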

Spinacia oleracea [13] = experiment: Effect on uncoupled photosystem 2 of spinach leaves chloroplast assessed as inhibition of electron transport from water to 2,6-dichlorophenol indophenol at 250 uM relative to control; outline: as §3
Spinacia oleracea [14] = experiment: Effect on uncoupled photosystem 2 of spinach chloroplast assessed as inhibition of electron transport rate of water to silicomolybdate at 250 uM relative to control; outline: as §2
Spinacia oleracea [15] = experiment: Effect on uncoupled photosystem 2 of spinach leaves chloroplast assessed as inhibition of electron transport from water to 2,6-dichlorophenol indophenol at 200 uM relative to control; outline: as §3
Spinacia oleracea [16] = experiment: Effect on uncoupled photosystem 2 of spinach leaves chloroplast assessed as inhibition of electron transport from water to 2,6-dichlorophenol indophenol at 50 uM relative to control; outline: as §3
Spinacia oleracea [17] = experiment: Effect on uncoupled photosystem 2 of spinach leaves chloroplast assessed as inhibition of electron transport from water to 2,6-dichlorophenol indophenol at 100 uM relative to control; outline: as §3
[18] = Inhibition of light-dependent proton uptake in spinach leaves chloroplast; type: functional, Spinacia oleracea; conditions: read-out: I50
Outline: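 Light-driven proton uptake recorded as a pH rise from 8.0 to 8.1 with a combination microelectrode on an expanded-scale potentiometer. Medium: 100 mM sorbitol, 5 mM MgCl2, 10 mM KCl, 1 mM tricine pH 8.0, 0.05 mM MV. Compounds at 50–300 µM. I50 read from the plot of percent activity against concentration.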

Spinacia oleracea [19] = experiment: Effect on uncoupled photosystem 2 of spinach leaves chloroplast assessed as inhibition of electron transport from diphenylcarbazide to 2,6-dichlorophenol indophenol at 150 uM relative to control; outline: as §4
Spinacia oleracea [20] = experiment: Effect on uncoupled photosystem 2 of spinach leaves chloroplast assessed as inhibition of electron transport from diphenylcarbazide to 2,6-dichlorophenol indophenol at 300 uM relative to control; outline: as §4
Spinacia oleracea [21] = experiment: Effect on uncoupled photosystem 2 of spinach chloroplast assessed as inhibition of electron transport rate of water to silicomolybdate at 150 uM relative to control; outline: as §2
Spinacia oleracea [22] = experiment: Effect on uncoupled photosystem 2 of spinach leaves chloroplast assessed as inhibition of electron transport from diphenylcarbazide to 2,6-dichlorophenol indophenol at 50 uM relative to control; outline: as §4
Spinacia oleracea [23] = experiment: Effect on uncoupled photosystem 2 of spinach leaves chloroplast assessed as inhibition of electron transport from diphenylcarbazide to 2,6-dichlorophenol indophenol at 100 uM relative to control; outline: as §4
Spinacia oleracea [24] = experiment: Effect on uncoupled photosystem 2 of spinach leaves chloroplast assessed as inhibition of electron transport from diphenylcarbazide to 2,6-dichlorophenol indophenol at 250 uM relative to control; outline: as §4
Spinacia oleracea [25] = experiment: Effect on uncoupled photosystem 2 of spinach leaves chloroplast assessed as inhibition of electron transport from water to 2,6-dichlorophenol indophenol at 150 uM relative to control; outline: as §3

SMILES: O=C(O)COc1ccc(Cl)cc1Cl [2,4-DICHLOROPHENOXYACETIC ACID]
pIC50 (Echinochloa crus-galli [1]): < 3.64
pIC50 (Echinochloa crus-galli [2]): < 3.64
pIC50 [3]: 3.06

SMILES: COC(=O)c1c(C)cc(O)c(C)c1O [ATRARIC ACID]
pIC50 [4]: 3.49
pIC50 (Echinochloa crus-galli [1]): 3.21
pIC50 (Echinochloa crus-galli [2]): 2.96
pIC50 [3]: 3.12

pIC50 [5]: 6.85
SMILES: CN(C)C(=O)Nc1ccc(Cl)c(Cl)c1 [DCMU]

Activity (Spinacia oleracea [6]): 93.4
Activity (Spinacia oleracea [7]): 41
Activity (Spinacia oleracea [8]): Active
Activity (Spinacia oleracea [9]): 33.8
Activity (Spinacia oleracea [10]): Active
Activity (Spinacia oleracea [11]): 79.9
Activity (Spinacia oleracea [13]): 4.1
Activity (Spinacia oleracea [14]): Active
Activity (Spinacia oleracea [15]): 16.8
Activity (Spinacia oleracea [16]): 72.1
Activity (Spinacia oleracea [17]): 49.7
pIC50 [18]: 4.22
Activity (Spinacia oleracea [19]): 40.3
Activity (Spinacia oleracea [20]): 17.9
Activity (Spinacia oleracea [21]): 62.5
pIC50 [5]: 4.06
Activity (Spinacia oleracea [22]): 84.3
Activity (Spinacia oleracea [23]): 58.5
Activity (Spinacia oleracea [24]): 29.9
Activity (Spinacia oleracea [25]): 31.3
SMILES: Cc1cc(OC(=O)c2c(C)cc(OC(=O)c3c(C)cc(O)cc3O)cc2O)cc(O)c1C(=O)O [GYROPHORIC ACID]
pIC50 [4]: 2.70
Activity (Spinacia oleracea [12]): Active
pIC50 (Echinochloa crus-galli [1]): 2.70
pIC50 (Echinochloa crus-galli [2]): 2.70
pIC50 [3]: 2.70

Activity (Spinacia oleracea [6]): 59.1
Activity (Spinacia oleracea [7]): Active
Activity (Spinacia oleracea [8]): Active
Activity (Spinacia oleracea [9]): 96
Activity (Spinacia oleracea [10]): Active
Activity (Spinacia oleracea [11]): 25
Activity (Spinacia oleracea [13]): Active
Activity (Spinacia oleracea [14]): Active
Activity (Spinacia oleracea [15]): Active
Activity (Spinacia oleracea [16]): 64.3
Activity (Spinacia oleracea [17]): 37.5
pIC50 [18]: 3.85
Activity (Spinacia oleracea [19]): 88.9
Activity (Spinacia oleracea [20]): 135
Activity (Spinacia oleracea [21]): 8.4
pIC50 [5]: 3.87
Activity (Spinacia oleracea [22]): 93.6
Activity (Spinacia oleracea [23]): 86.9
Activity (Spinacia oleracea [24]): 112
Activity (Spinacia oleracea [25]): 15.7
SMILES: Cc1cc(O)cc(OC(=O)c2c(C)cc(O)cc2O)c1 [LECANORIN]
pIC50 [4]: 3.24
Activity (Spinacia oleracea [12]): Active
pIC50 (Echinochloa crus-galli [1]): 3.74
pIC50 (Echinochloa crus-galli [2]): 3.15
pIC50 [3]: 3.12

SMILES: COc1cc(C)c2c(=O)c3c(O)cc(OC)cc3oc2c1 [LICHEXANTHONE]
pIC50 [4]: < 2.70
pIC50 (Echinochloa crus-galli [1]): < 2.70
pIC50 (Echinochloa crus-galli [2]): < 2.70
pIC50 [3]: < 2.70

SMILES: COC(=O)c1c(C)cc(O)c(C=O)c1O [METHYL HAEMATOMMATE]
pIC50 (Echinochloa crus-galli [1]): 4.54

SMILES: COC(=O)c1c(C)cc(O)cc1O [METHYL ORSELLINATE]
pIC50 [4]: 3.54
pIC50 (Echinochloa crus-galli [1]): 3.51
pIC50 (Echinochloa crus-galli [2]): 3.17
pIC50 [3]: 3.44

SMILES: Cc1cc(O)cc(O)c1 [ORCINOL]
pIC50 [4]: 3.00
pIC50 (Echinochloa crus-galli [1]): 2.96
pIC50 (Echinochloa crus-galli [2]): < 2.09
pIC50 [3]: 2.77
